These results are taken from the RNAGym collection of RNA variant scans (doi:10.1002/anie.201605470).

To fix the notation:
B1: Osa-1-4 twister ribozyme (parent)
chain: CCGCCUAACACUGCCAAUGCCGGUCCCAAGCCCGGAUAAAAGUGGAGGGGGCGG

Variants of B1 are the subject of this data set. Nature of the data set: self-cleavage, relative activity (ratio to wild type); higher = more cleavage; co-transcriptional. In a few lines:
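The 48 positions downstream of the cleavage site in a 54-nucleotide Oryza sativa twister ribozyme template were synthesised at 97 % wild-type base and 1 % of each other base. The template was transcribed in vitro at 37 °C for 2 h, with self-cleavage allowed during transcription. Reads with or without upstream sequence after deep sequencing marked cleavage status, and relative activity is fraction cleaved normalised to wild type.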
For CCGCCUAACACUGCCUAUGCCGGUCCCAAGCCCGGAUAAAAGUGUAGGGGGCGG, the self-cleavage amounted to 0.1.
With CCGCCUAACACUGCCUAUGCCGGUCCCAAGCCCGGAUAAAAGUGAAGGGGGCGG the figure was 0.36.
In the case of CCGCCUAACACUGCCUAUGCCGGUCCCAAGCCCGGAUAAAAGUGCAGGGGGCGG, the self-cleavage was found to be 0.04.
On to CCGCCUAACACUGCCUAUGCCGGUCCCAAGCCCGGAUAAAAGUGGAAGGGGCGG, for which the self-cleavage is 0.24.
On to CCGCCUAACACUGCCUAUGCCGGUCCCAAGCCCGGAUAAAAGUGGAUGGGGCGG, for which the self-cleavage stood at 0.2.
On to CCGCCUAACACUGCCUAUGCCGGUCCCAAGCCCGGAUAAAAGUGGACGGGGCGG, for which the self-cleavage amounted to 0.08.
With CCGCCUAACACUGCCUAUGCCGGUCCCAAGCCCGGAUAAAAGUGGAGGAGGCGG the figure was 0.11; with CCGCCUAACACUGCCUAUGCCGGUCCCAAGCCCGGAUAAAAGUGGAGGCGGCGG, 0.06; with CCGCCUAACACUGCCUAUGCCGGUCCCAAGCCCGGAUAAAAGUGGAGGUGGCGG, 0.11.
The value for CCGCCUAACACUGCCUAUGCCGGUCCCAAGCCCGGAUAAAAGUGGAGGGGCCGG was 0.16; that for CCGCCUAACACUGCCUAUGCCGGUCCCAAGCCCGGAUAAAAGUGGAGGGGACGG was 0.64.
The value for CCGCCUAACACUGCCUAUGCCGGUCCCAAGCCCGGAUAAAAGUGGAGGGGUCGG was 0.39.
For CCGCCUAACACUGCCUAUGCCGGUCCCAAGCCCGGAUAAAAGUGGAGGGGGCGA, the self-cleavage came to 0.93.
The value for CCGCCUAACACUGCCUAUGCCGGUCCCAAGCCCGGAUAAAAGUGGAGGGGGCGU was 0.94; that for CCGCCUAACACUGCCUAUGCCGGUCCCAAGCCCGGAUAAAAGUGGAGGGGGCGC was 0.88; that for CCGCCUAACACUGCCUAUGCCGGUCCCAAGCCCGGAUAAAAGUGGAGGGGGCCG was 0.1.
The value for CCGCCUAACACUGCCUAUGCCGGUCCCAAGCCCGGAUAAAAGUGGAGGGGGCAG was 0.85; that for CCGCCUAACACUGCCUAUGCCGGUCCCAAGCCCGGAUAAAAGUGGAGGGGGCUG was 0.4.
The value for CCGCCUAACACUGCCACUGCCGGUCCCAAGCCCGGAUAAAAGUGGAGGGGGCGG was 0.76; that for CCGCCUAACACUGCCUAUGCCGGUCCCAAGCCCGGAGAAAAGUGGAGGGGGCGG was 1; that for CCGCCUAACACUGCCUAUGCCGGUCCCAAGCCCGGAAAAAAGUGGAGGGGGCGG was 0.83.
In the case of CCGCCUAACACUGCCUAUGCCGGUCCCAAGCCCGGACAAAAGUGGAGGGGGCGG, the self-cleavage came out at 1.06.
With CCGCCUAACACUGCCUAUGCCGGUCCCAAGCCCGGAUAAAAGAGGAGGGGGCGG, the self-cleavage was 0.85.
With CCGCCUAACACUGCCUAUGCCGGUCCCAAGCCCGGAUAAAAGCGGAGGGGGCGG the figure was 0.36; with CCGCCUAACACUGCCUAUGCCGGUCCCAAGCCCGGAUAAAAGGGGAGGGGGCGG, 0.33; with CCGCCUAACACUGCCACUGCCGGUCCCUAGCCCGGAUAAAAGUGGAGGGGGCGG, 0.29.
With CCGCCUAACACUGCCACUGCCGGUCCCGAGCCCGGAUAAAAGUGGAGGGGGCGG the figure was 0.05; with CCGCCUAACACUGCCACUGCCGGUCCCCAGCCCGGAUAAAAGUGGAGGGGGCGG, 0.6.
With CCGCCUAACACAGCCUAUGCCGGUCCCAAGCCCGGAUAAAAGUGGAGGGGGCGG the figure was 0.92.
CCGCCUAACACCGCCUAUGCCGGUCCCAAGCCCGGAUAAAAGUGGAGGGGGCGG: the self-cleavage worked out at 0.47.
Consider CCGCCUAACACGGCCUAUGCCGGUCCCAAGCCCGGAUAAAAGUGGAGGGGGCGG, for which the self-cleavage came out at 0.16.
The value for CCGCCUAACACUGCCUAUGCCGGUCCCAAGCCCGGAUAAAAGUGGAGGGAGCGG was 0.67.
With CCGCCUAACACUGCCUAUGCCGGUCCCAAGCCCGGAUAAAAGUGGAGGGUGCGG the figure was 0.94.
The value for CCGCCUAACACUGCCUAUGCCGGUCCCAAGCCCGGAUAAAAGUGGAGGGCGCGG was 0.95.
On to CCGCCUAACACUGCCUAGGCCGGUCCCAAGCCCGGAUAAAAGUGGAGGGGGCGG, for which the self-cleavage was found to be 0.66.
Turning to CCGCCUAACACUGCCUACGCCGGUCCCAAGCCCGGAUAAAAGUGGAGGGGGCGG, the self-cleavage amounted to 0.87.
With CCGCCUAACACUGCCUAAGCCGGUCCCAAGCCCGGAUAAAAGUGGAGGGGGCGG the figure was 0.89; with CCGCCUAACACUGCCUAUGCCGGGCCCAAGCCCGGAUAAAAGUGGAGGGGGCGG, 0.02; with CCGCCUAACACUGCCUAUGCCGGACCCAAGCCCGGAUAAAAGUGGAGGGGGCGG, 0.15.
With CCGCCUAACACUGCCUAUGCCGGCCCCAAGCCCGGAUAAAAGUGGAGGGGGCGG the figure was 0.29; with CCGCCUAACACUGCCUAUGCCGGUCCCAAGCCCGGAUAAAAGUGGAGAGGGCGG, 0.08.
CCGCCUAACACUGCCUAUGCCGGUCCCAAGCCCGGAUAAAAGUGGAGCGGGCGG: the self-cleavage is 0.07.
The value for CCGCCUAACACUGCCUAUGCCGGUCCCAAGCCCGGAUAAAAGUGGAGUGGGCGG was 0.06; that for CCGCCUUACACUGCCACUGCCGGUCCCAAGCCCGGAUAAAAGUGGAGGGGGCGG was 0.06; that for CCGCCUCACACUGCCACUGCCGGUCCCAAGCCCGGAUAAAAGUGGAGGGGGCGG was 0.08.
For the variant CCGCCUGACACUGCCACUGCCGGUCCCAAGCCCGGAUAAAAGUGGAGGGGGCGG, the self-cleavage was determined as 0.1.
The value for CCGCCUAUCACUGCCACUGCCGGUCCCAAGCCCGGAUAAAAGUGGAGGGGGCGG was 0.06; that for CCGCCUACCACUGCCACUGCCGGUCCCAAGCCCGGAUAAAAGUGGAGGGGGCGG was 0.08; that for CCGCCUAGCACUGCCACUGCCGGUCCCAAGCCCGGAUAAAAGUGGAGGGGGCGG was 0.12.
